Assay results taken from ChEMBL document CHEMBL2396599, “Design of cell-permeable stapled peptides as HIV-1 integrase inhibitors” (J Med Chem, 2013).
Starred links: 1 amine or outer side, 2 acyl side, 3 side chain; linkers in the order of their positions; H or OH if unused. Positions of bridges follow the written chain, without caps; N, C: chain ends. Non-standard residues stand in square brackets, D forms with d. Residues, ends and D or L forms follow the SMILES beside them. αMeNva(5-ylidene) = C[C@@](CCC=[*:3])(N[*:1])C(=O)[*:2]; X1 = C[C@@](CCCCC=[*:3])(N[*:1])C(=O)[*:2]; X3 = C=CCCCC[C@](C)(N[*:1])C(=O)[*:2]; X2 = C=CC[C@](C)(N[*:1])C(=O)[*:2]; S5 = C=CCCC[C@](C)(N)C(=O)O

What was measured:
[1] = target: T1, Human immunodeficiency virus type 1 integrase (Human immunodeficiency virus 1, UniProt Q7ZJM1); experiment: Inhibition of wild type HIV-1 integrase 3' processing activity after 30 mins
Method in brief: (§1)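 IC₅₀ is the concentration giving 50% inhibition of HIV-1 integrase enzymatic activity, determined separately for 3′-processing and for strand transfer.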

[2] = target: T1, Human immunodeficiency virus type 1 integrase; experiment: Inhibition of wild type HIV-1 integrase strand transfer activity after 30 mins; method in brief: as §1
[3] = target: T1, Human immunodeficiency virus type 1 integrase; experiment: Inhibition of HIV-1 His6-tagged integrase assessed as inhibition of LEDGF/p75-integrase interaction incubated 30 mins prior to flag-tagged LEDGF/p75 addition measured after 1 hr by AlphaScreen assay
Method in brief: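 IC₅₀ is the concentration giving 50% inhibition of the interaction between LEDGF/p75 and HIV-1 integrase.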

[4] = Cytotoxicity against human MT4 cells by MTT assay; type: cell-based
Method in brief: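 CC₅₀ was the concentration causing 50% death of MT-4 cells, in the same cells used for the HIV-1 cytoprotection assay. This value feeds the CC₅₀/EC₅₀ ratio.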

[5] = test system: Human immunodeficiency virus 1; experiment: Antiviral activity against Human immunodeficiency virus 1 infected in human MT4 cells assessed as inhibition of virus-induced cytopathic effect by MTT assay; type: functional, organism-based; conditions: Human immunodeficiency virus 1, MT4
Method in brief: (§2)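 Antiviral activity taken as the concentration giving 50% protection of HIV-1-infected MT-4 cells. Cytotoxicity was read as 50% cell death in the same cells. Therapeutic index = CC₅₀/EC₅₀.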

[6] = Therapeutic index, ratio of CC50 for human MT4 cells to EC50 for Human immunodeficiency virus 1; type: cell-based; conditions: read-out: Ratio CC50/EC50; method in brief: as §2
[7] = test system: Human immunodeficiency virus; experiment: Antiviral activity against AMD3100-resistant Human immunodeficiency virus; type: functional, organism-based; conditions: Human immunodeficiency virus 1
MT4 = experiment: Cellular uptake in human MT4 cells at 10 to 500 uM after 1 hr by confocal microscopy; type: ADME, cell-based; conditions: mt4, 1 h
Method in brief: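 Fluorescein-labelled peptides were incubated with MT-4 cells for 1 h. Confocal z-stacks were taken at 0.3 step, with FITC excited at 488 nm and a cell-membrane dye at 543 nm.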

[8] = Drug uptake in human PANC1 cell nucleus at 40 uM after 1 to 3 hrs by Draq5 staining-based confocal microscopy; type: ADME; conditions: panc-1, 40 µM
Method in brief: (§3)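 CEM, HCT116 and Panc-1 cells were treated with the fluorescein-labelled stapled peptide for 3 h. Uptake was imaged by confocal microscopy with Draq5 nuclear staining.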

[9] = Drug uptake in human CEM cell nucleus at 40 uM after 1 to 3 hrs by Draq5 staining-based confocal microscopy; type: ADME; conditions: ccrf-cem; method in brief: as §3
[10] = Drug uptake in human HCT116 cell nucleus at 40 uM after 1 to 3 hrs by Draq5 staining-based confocal microscopy; type: ADME; conditions: hct-116, 40 µM; method in brief: as §3
[11] = Cellular uptake in human HCT116 cell cytoplasm at 40 uM after 1 to 3 hrs by Draq5 staining-based confocal microscopy; type: ADME; conditions: hct-116, 40 µM; method in brief: as §3
[12] = Cellular uptake in human PANC1 cell cytoplasm at 40 uM after 1 to 3 hrs by Draq5 staining-based confocal microscopy; type: ADME; conditions: panc-1, 40 µM; method in brief: as §3
[13] = Cellular uptake in human CEM cytoplasm at 40 uM after 1 to 3 hrs by Draq5 staining-based confocal microscopy; type: ADME; method in brief: as §3

T1 sequence (Q7ZJM1 whole entry): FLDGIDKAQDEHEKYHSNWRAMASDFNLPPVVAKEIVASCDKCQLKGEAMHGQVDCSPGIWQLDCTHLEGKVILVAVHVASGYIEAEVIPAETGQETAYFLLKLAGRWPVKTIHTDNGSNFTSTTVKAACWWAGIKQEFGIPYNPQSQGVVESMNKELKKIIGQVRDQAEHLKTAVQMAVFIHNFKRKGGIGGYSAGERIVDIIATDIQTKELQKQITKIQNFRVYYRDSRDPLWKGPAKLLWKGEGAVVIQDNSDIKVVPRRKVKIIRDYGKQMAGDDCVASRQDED

Row | IC50 [1] | IC50 [2] | IC50 [3] | Drug uptake (MT4) | Drug uptake [8] | Drug uptake [9] | Drug uptake [10] | Drug uptake [11] | Drug uptake [12] | Drug uptake [13] | Structure (SMILES) | CC50 [4] | EC50 [5] | selectivity ratio [6] | EC50 [7]
1 | > 100 µM | > 100 µM |  |  |  |  |  |  |  |  | C=CCCC[C@](C)(NC(=O)CNC(=O)[C@H](C)NC(=O)[C@H](CC(C)C)NC(=O)[C@](C)(CCCC=C)NC(=O)[C@H](CC(C)C)NC(=O)[C@H](CC(C)C)NC(=O)[C@H](Cc1ccccc1)NC(=O)[C@H](Cc1ccc(O)cc1)NC(=O)[C@H](C)NC(=O)[C@@H](N)[C@@H](C)O)C(=O)N[C@@H](Cc1c[nH]c2ccccc12)C(=O)O (H-TAYFLL[S5]LAG[S5]W-OH) |  |  |  | 
2 | > 100 µM | > 100 µM |  |  |  |  |  |  |  |  | CC(C)C[C@H](NC(=O)[C@H](Cc1ccccc1)NC(=O)[C@H](Cc1ccc(O)cc1)NC(=O)[C@H](C)NC(=O)[C@@H](N)[C@@H](C)O)C(=O)N[C@@H](CC(C)C)C(=O)N[C@@]1(C)CCC/C=C/CCC[C@@](C)(C(=O)N[C@@H](Cc2c[nH]c3ccccc23)C(=O)O)NC(=O)CNC(=O)[C@H](C)NC(=O)[C@H](CC(C)C)NC1=O (H-TAYFLL[S5]LAG[S5]W-OH; staple (E) 7-11) |  |  |  | 
3 | 15 µM | 11 µM | > 100 µM |  |  |  |  |  |  |  | C=CCCC[C@](C)(NC(=O)[C@H](CC(C)C)NC(=O)[C@@H](NC(=O)[C@H](CC(C)C)NC(=O)[C@](C)(CCCC=C)NC(=O)[C@H](Cc1ccccc1)NC(=O)[C@H](Cc1ccc(O)cc1)NC(=O)[C@H](C)NC(=O)[C@@H](N)[C@@H](C)O)[C@@H](C)CC)C(=O)NCC(=O)N[C@@H](CCCNC(=N)N)C(=O)N[C@@H](Cc1c[nH]c2ccccc12)C(=O)O (H-TAYF[S5]LIL[S5]GRW-OH) | 18 µM | 11 µM | 1.6 | 
4 | 9 µM | 6 µM | 14 µM |  |  |  |  |  |  |  | CC(C)C[C@@H]1NC(=O)[C@H](CCCCN)NC(=O)[C@H](CC(C)C)NC(=O)[C@@](C)(NC(=O)[C@H](Cc2ccccc2)NC(=O)[C@H](Cc2ccc(O)cc2)NC(=O)[C@H](C)NC(=O)[C@@H](N)[C@@H](C)O)CCC/C=C\CCC[C@@](C)(C(=O)NCC(=O)N[C@@H](CCCNC(=N)N)C(=O)N[C@@H](Cc2c[nH]c3ccccc23)C(=O)O)NC1=O (H-TAYF[S5]LKL[S5]GRW-OH; staple (Z) 5-9) | 50 µM | 20 µM | 3 | 
5 | 48 µM | 44 µM |  |  |  |  |  |  |  |  | CC(C)C[C@@H]1NC(=O)[C@H](CCCCN)NC(=O)[C@H](CC(C)C)NC(=O)[C@@](C)(NC(=O)[C@H](Cc2ccccc2)NC(=O)[C@H](Cc2ccc(O)cc2)NC(=O)[C@H](C)NC(=O)[C@@H](N)[C@@H](C)O)CCCC/C=C/CCCC[C@@](C)(C(=O)NCC(=O)N[C@@H](CCCNC(=N)N)C(=O)N[C@@H](Cc2c[nH]c3ccccc23)C(=O)O)NC1=O (H-TAYF[X1]LKL[X1]GRW-OH; staple (E) 5-9) |  |  |  | 
6 | > 333 µM | > 111 µM |  |  |  |  |  |  |  |  | C=CC[C@](C)(NC(=O)[C@H](CC(C)C)NC(=O)[C@H](CCCCN)NC(=O)[C@H](CC(C)C)NC(=O)[C@](C)(CC=C)NC(=O)[C@H](Cc1ccccc1)NC(=O)[C@H](Cc1ccc(O)cc1)NC(=O)[C@H](C)NC(=O)[C@@H](N)[C@@H](C)O)C(=O)NCC(=O)N[C@@H](CCCNC(=N)N)C(=O)N[C@@H](Cc1c[nH]c2ccccc12)C(=O)O (H-TAYF[X2]LKL[X2]GRW-OH) |  |  |  | 
7 | 61 µM | 43 µM |  |  |  |  |  |  |  |  | C=CCCCC[C@](C)(NC(=O)[C@H](CC(C)C)NC(=O)[C@H](CCCCN)NC(=O)[C@H](CC(C)C)NC(=O)[C@](C)(CCCCC=C)NC(=O)[C@H](Cc1ccccc1)NC(=O)[C@H](Cc1ccc(O)cc1)NC(=O)[C@H](C)NC(=O)[C@@H](N)[C@@H](C)O)C(=O)NCC(=O)N[C@@H](CCCNC(=N)N)C(=O)N[C@@H](Cc1c[nH]c2ccccc12)C(=O)O (H-TAYF[X3]LKL[X3]GRW-OH) |  |  |  | 
8 | 90 µM | 83 µM | 14 µM |  |  |  |  |  |  |  | CC(C)C[C@@H]1NC(=O)[C@H](CCCCN)NC(=O)[C@H](CC(C)C)NC(=O)[C@@](C)(NC(=O)[C@H](Cc2ccccc2)NC(=O)[C@H](Cc2ccc(O)cc2)NC(=O)[C@H](C)NC(=O)[C@@H](N)[C@@H](C)O)CC/C=C/CC[C@@](C)(C(=O)NCC(=O)N[C@@H](CCCNC(=N)N)C(=O)N[C@@H](Cc2c[nH]c3ccccc23)C(=O)O)NC1=O (H-TAYF[αMeNva(5-ylidene)]LKL[αMeNva(5-ylidene)]GRW-OH; staple (E) 5-9) | 40 µM | > 40 µM |  | 
9 | 53 µM | 19 µM | > 100 µM |  |  |  |  |  |  |  | CC(C)C[C@H](NC(=O)[C@H](CCCCN)NC(=O)[C@H](CC(C)C)NC(=O)[C@]1(C)CCC/C=C\CCC[C@](C)(N)C(=O)N[C@@H](C)C(=O)N[C@@H](Cc2ccc(O)cc2)C(=O)N[C@@H](Cc2ccccc2)C(=O)N1)C(=O)N[C@@H](C)C(=O)NCC(=O)N[C@@H](CCCNC(=N)N)C(=O)N[C@@H](Cc1c[nH]c2ccccc12)C(=O)O (H-[S5]AYF[S5]LKLAGRW-OH; staple (Z) 1-5) | 25 µM | 4 µM | 6 | 
10 | 17.5 µM | 6.2 µM | 25 µM | Not Active |  |  |  |  |  |  | CC(C)C[C@H](NC(=O)[C@H](CCCCN)NC(=O)[C@H](CC(C)C)NC(=O)[C@H](CC(C)C)NC(=O)[C@H](Cc1ccccc1)NC(=O)[C@H](Cc1ccc(O)cc1)NC(=O)[C@H](C)NC(=O)[C@@H](NC(=O)c1ccc2c(c1)C(=O)OC21c2ccc(O)cc2Oc2cc(O)ccc21)[C@@H](C)O)C(=O)N[C@@H](C)C(=O)NCC(=O)N[C@@H](CCCNC(=N)N)C(=O)N[C@@H](Cc1c[nH]c2ccccc12)C(=O)O (mixture of isomers) | 70 µM | 13 µM | 5 | 
11 | 5 µM | 6 µM | 25 µM | Active | Active | Active | Active | Active | Active | Active | CC(C)C[C@@H]1NC(=O)[C@H](CCCCN)NC(=O)[C@H](CC(C)C)NC(=O)[C@@](C)(NC(=O)[C@H](Cc2ccccc2)NC(=O)[C@H](Cc2ccc(O)cc2)NC(=O)[C@H](C)NC(=O)[C@@H](NC(=O)c2ccc3c(c2)C(=O)OC32c3ccc(O)cc3Oc3cc(O)ccc32)[C@@H](C)O)CCC/C=C\CCC[C@@](C)(C(=O)NCC(=O)N[C@@H](CCCNC(=N)N)C(=O)N[C@@H](Cc2c[nH]c3ccccc23)C(=O)O)NC1=O (mixture of isomers) | > 125 µM | 11 µM | > 11 | 

Row | Structure (SMILES) | IC50 [1] | IC50 [2] | IC50 [3] | Drug uptake (MT4) | Drug uptake [8] | Drug uptake [9] | Drug uptake [10] | Drug uptake [11] | Drug uptake [12] | Drug uptake [13] | CC50 [4] | EC50 [5] | selectivity ratio [6] | EC50 [7]
12 | CC[C@H](C)[C@@H]1NC(=O)[C@H](CC(C)C)NC(=O)[C@@](C)(NC(=O)[C@H](Cc2ccccc2)NC(=O)[C@H](Cc2ccc(O)cc2)NC(=O)[C@H](C)NC(=O)[C@@H](N)[C@@H](C)O)CCC/C=C\CCC[C@@](C)(C(=O)NCC(=O)N[C@@H](CCCNC(=N)N)C(=O)N[C@@H](Cc2c[nH]c3ccccc23)C(=O)O)NC(=O)[C@H](CC(C)C)NC1=O (H-TAYF[S5]LIL[S5]GRW-OH; staple (Z) 5-9) | 22 µM | 25 µM | 5 µM |  |  |  |  |  |  |  | 41 µM | 5 µM | 8 | 4.3 µM
